Test results from ChEMBL document CHEMBL1135730, “Nanomolar small molecule inhibitors for alphav(beta)6, alphav(beta)5, and alphav(beta)3 integrins” (J Med Chem, 2002).

Tests used:
[1] = target: T1, Integrin alpha-V/beta-5 (Homo sapiens, UniProt P06756+P18084); experiment: Inhibition of vitronectin binding to recombinant human alphaV-beta5 integrin; type: protein-complex assay
Procedure, shortened: (§1)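 Isolated-integrin ELISA. Plates were coated by adsorption from neutral buffer with 1 µg mL^-1 integrin: recombinant human αvβ3, αvβ5 or αvβ6, or αIIbβ3 isolated from human platelets. The plate was blocked with BSA. Biotinylated ligand (1 µg mL^-1) was added with serial inhibitor dilutions: human serum vitronectin for αvβ3/αvβ5, fibronectin for αvβ6, fibrinogen for αIIbβ3. Bound biotin was detected with peroxidase anti-biotin and TMB.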

[2] = target: T1, Integrin alpha-V/beta-5; experiment: Inhibition of integrin alpha-v/beta-5 mediated UCLAP-3 cell adhesion on vitronectin; type: functional, cell-based
Procedure, shortened: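 UCLAP-3 human lung adenocarcinoma cells attach to vitronectin exclusively via αvβ5. Freshly harvested cells were plated on vitronectin-coated surfaces into serial inhibitor dilutions. Attachment was measured at 1 h by lysosomal hexosaminidase cell count. IC50 by curve fitting, mean of two independent determinations.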

[3] = target: T2, Integrin alpha-V/beta-6 (Homo sapiens, UniProt P06756+P18564); experiment: Inhibition of integrin alpha-v/beta-6 mediated UCLAP-3 cell adhesion to fibronectin; type: functional, cell-based
T2 sequence (P06756 31-889 limits assumed): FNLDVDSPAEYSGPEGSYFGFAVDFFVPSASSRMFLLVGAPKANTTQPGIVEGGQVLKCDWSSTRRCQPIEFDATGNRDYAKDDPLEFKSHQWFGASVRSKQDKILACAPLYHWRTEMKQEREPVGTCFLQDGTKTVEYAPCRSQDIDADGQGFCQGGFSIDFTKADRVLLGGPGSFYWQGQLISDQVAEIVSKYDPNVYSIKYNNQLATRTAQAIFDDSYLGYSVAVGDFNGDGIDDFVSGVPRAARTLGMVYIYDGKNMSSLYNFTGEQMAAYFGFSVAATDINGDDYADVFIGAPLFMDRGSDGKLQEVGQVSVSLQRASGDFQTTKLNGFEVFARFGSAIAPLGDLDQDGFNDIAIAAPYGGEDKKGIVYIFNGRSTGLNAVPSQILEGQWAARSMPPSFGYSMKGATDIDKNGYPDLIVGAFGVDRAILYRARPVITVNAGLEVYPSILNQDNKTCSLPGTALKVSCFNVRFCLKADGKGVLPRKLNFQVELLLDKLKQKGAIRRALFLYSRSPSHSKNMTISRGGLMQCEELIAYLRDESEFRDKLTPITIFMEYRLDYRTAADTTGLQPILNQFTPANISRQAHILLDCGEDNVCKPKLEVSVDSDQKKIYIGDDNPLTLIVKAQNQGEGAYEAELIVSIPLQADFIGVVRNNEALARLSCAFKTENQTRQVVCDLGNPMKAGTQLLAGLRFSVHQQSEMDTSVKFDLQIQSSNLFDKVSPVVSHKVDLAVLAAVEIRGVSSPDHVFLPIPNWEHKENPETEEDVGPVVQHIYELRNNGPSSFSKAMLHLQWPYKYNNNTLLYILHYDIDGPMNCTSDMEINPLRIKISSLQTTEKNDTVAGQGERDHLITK
T2 sequence (P06756 891-1048 limits assumed): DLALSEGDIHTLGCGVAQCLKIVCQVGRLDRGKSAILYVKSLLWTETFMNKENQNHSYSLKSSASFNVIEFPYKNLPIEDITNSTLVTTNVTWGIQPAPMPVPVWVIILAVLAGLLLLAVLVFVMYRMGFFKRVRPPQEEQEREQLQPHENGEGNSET
T2 sequence (P18564 22-788 limits assumed): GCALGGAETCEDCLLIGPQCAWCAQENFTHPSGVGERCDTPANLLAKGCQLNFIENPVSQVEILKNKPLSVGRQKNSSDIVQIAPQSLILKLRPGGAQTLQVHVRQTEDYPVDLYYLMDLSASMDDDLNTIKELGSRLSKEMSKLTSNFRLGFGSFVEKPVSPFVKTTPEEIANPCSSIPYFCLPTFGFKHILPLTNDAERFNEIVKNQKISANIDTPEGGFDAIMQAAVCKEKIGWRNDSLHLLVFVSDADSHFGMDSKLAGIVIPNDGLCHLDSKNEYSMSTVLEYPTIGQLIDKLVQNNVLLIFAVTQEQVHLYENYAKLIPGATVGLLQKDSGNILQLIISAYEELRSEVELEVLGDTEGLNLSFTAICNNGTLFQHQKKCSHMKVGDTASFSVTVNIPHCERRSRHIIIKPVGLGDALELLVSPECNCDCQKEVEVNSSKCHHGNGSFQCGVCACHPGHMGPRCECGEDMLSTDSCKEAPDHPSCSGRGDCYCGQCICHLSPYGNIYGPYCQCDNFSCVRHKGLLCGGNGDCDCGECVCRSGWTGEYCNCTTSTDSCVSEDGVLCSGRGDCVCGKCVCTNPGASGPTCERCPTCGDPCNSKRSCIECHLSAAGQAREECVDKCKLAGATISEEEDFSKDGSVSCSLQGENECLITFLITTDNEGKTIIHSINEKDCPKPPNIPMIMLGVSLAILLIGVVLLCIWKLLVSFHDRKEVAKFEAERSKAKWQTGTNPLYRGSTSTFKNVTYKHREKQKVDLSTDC

[4] = target: Integrin alpha-IIb/beta-3 (Homo sapiens, UniProt P05106+P08514); experiment: Inhibition of fibrinogen binding to human platelet glycoprotein alpha IIb beta3 integrin
Chain of Integrin alpha-IIb/beta-3 (P05106 27-788 limits assumed): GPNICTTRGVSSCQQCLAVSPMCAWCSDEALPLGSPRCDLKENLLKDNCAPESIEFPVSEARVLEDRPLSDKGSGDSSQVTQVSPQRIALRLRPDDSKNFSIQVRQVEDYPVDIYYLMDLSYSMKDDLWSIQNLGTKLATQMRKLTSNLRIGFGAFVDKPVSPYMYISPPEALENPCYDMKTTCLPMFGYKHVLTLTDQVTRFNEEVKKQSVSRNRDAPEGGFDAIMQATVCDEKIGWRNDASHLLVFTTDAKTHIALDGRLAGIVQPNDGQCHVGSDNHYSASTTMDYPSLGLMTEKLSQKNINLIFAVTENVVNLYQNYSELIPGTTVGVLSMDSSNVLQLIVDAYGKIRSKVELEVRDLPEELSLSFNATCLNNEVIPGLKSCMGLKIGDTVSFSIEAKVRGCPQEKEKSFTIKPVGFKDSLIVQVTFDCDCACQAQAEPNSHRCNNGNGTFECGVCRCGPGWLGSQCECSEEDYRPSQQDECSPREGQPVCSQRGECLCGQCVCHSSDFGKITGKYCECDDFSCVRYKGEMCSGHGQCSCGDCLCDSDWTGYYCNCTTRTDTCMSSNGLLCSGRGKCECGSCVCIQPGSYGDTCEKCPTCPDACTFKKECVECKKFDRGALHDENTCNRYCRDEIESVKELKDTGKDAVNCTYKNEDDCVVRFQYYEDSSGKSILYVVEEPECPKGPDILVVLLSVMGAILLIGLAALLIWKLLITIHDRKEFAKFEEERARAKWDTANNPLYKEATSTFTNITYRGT
Chain of Integrin alpha-IIb/beta-3 (P08514 32-887 limits assumed): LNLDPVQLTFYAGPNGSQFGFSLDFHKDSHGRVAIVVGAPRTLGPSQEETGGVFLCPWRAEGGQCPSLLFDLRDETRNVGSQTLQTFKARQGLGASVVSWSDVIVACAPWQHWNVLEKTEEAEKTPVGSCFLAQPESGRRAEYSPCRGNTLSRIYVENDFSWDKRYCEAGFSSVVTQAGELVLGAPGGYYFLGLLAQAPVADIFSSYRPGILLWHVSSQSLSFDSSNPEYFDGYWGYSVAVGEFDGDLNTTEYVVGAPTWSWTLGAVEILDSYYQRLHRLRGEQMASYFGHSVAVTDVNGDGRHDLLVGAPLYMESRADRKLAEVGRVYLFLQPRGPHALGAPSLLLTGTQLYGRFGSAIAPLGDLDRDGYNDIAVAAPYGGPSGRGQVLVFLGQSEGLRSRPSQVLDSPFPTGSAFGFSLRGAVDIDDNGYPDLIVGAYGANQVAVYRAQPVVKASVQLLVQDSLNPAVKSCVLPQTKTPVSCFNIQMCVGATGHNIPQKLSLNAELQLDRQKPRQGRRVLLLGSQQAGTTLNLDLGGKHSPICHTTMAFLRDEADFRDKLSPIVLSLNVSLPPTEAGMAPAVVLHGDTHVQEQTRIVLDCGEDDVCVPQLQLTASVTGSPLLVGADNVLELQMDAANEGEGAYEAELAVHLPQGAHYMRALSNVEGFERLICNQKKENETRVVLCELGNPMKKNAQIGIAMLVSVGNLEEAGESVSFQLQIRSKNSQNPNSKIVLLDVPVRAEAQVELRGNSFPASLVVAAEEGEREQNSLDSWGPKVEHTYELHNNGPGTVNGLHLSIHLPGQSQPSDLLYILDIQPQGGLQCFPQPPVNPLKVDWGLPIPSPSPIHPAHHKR
Chain of Integrin alpha-IIb/beta-3 (P08514 891-1039 limits assumed): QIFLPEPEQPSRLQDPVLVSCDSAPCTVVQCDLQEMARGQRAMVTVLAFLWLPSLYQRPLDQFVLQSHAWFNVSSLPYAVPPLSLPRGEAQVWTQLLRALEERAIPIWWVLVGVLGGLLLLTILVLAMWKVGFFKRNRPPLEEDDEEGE

[5] = target: T3, Integrin alpha-V/beta-3 (Homo sapiens, UniProt P05106+P06756); experiment: Inhibition of integrin alpha-v/beta-3 mediated M21 cell adhesion to vitronectin with monoclonal antibody P1F6; type: functional, cell-based
T3 sequence (P05106 27-788 limits assumed): as the sequence (P05106 27-788 limits assumed) above
T3 sequence (P06756 31-889 limits assumed): as the sequence (P06756 31-889 limits assumed) above
T3 sequence (P06756 891-1048 limits assumed): as the sequence (P06756 891-1048 limits assumed) above
Procedure, shortened: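 M21 human melanoma cells were freshly harvested and plated on vitronectin-coated surfaces into serial inhibitor dilutions, with αvβ5-blocking mAb P1F6 present so attachment is αvβ3-dependent. Attached cells were counted after 1 h by lysosomal hexosaminidase. IC50 by curve fitting, mean of two independent determinations.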

[6] = target: T2, Integrin alpha-V/beta-6; experiment: Inhibition of fibronectin binding to recombinant human alphaV-beta6 integrin; type: protein-complex assay; procedure, shortened: as §1
[7] = target: T3, Integrin alpha-V/beta-3; experiment: Inhibition of vitronectin binding to recombinant human alphaV-beta3 integrin; type: protein-complex assay; procedure, shortened: as §1

T1 sequence (P06756 31-889 limits assumed): as the sequence (P06756 31-889 limits assumed) above
T1 sequence (P06756 891-1048 limits assumed): as the sequence (P06756 891-1048 limits assumed) above
T1 sequence (P18084 24-799 limits assumed): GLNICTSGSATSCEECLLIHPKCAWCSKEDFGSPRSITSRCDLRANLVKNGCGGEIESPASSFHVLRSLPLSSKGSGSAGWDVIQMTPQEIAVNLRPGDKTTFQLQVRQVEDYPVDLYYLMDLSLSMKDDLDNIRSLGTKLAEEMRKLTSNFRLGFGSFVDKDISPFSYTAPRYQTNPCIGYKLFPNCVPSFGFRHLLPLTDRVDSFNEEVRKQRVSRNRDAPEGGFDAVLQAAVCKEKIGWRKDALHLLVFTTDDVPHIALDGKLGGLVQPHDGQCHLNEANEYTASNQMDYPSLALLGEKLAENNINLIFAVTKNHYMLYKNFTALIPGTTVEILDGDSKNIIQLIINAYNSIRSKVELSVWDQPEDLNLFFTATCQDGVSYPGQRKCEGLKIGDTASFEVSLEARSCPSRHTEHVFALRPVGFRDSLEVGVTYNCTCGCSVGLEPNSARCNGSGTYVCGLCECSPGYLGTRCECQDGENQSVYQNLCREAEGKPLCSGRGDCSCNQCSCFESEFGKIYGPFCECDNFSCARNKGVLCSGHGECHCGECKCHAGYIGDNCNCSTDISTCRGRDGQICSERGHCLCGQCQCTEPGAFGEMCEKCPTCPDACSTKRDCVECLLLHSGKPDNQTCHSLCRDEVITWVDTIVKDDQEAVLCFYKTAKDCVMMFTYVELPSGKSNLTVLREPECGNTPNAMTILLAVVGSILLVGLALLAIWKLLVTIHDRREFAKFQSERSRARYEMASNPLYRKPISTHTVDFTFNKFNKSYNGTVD

Row | IC50 [1] | IC50 [2] | IC50 [3] | IC50 [4] | IC50 [5] | IC50 [6] | IC50 [7] | SMILES
1 | 5.17 µM | 20 µM | 0.2 µM | 4.23 µM | 3 µM | 0.04 nM | 0.008 µM | Cc1ccnc(NCCCC(=O)NCC(=O)NC(CC(=O)O)c2ccc(-c3cccc4ccccc34)cc2)c1 (centres undefined)
2 | 8.7 µM | 24 µM | 3.8 µM | 3 µM | 0.97 µM | 53 nM | 0.004 µM | Cc1ccnc(NCCCCC(=O)NNC(=O)CC(CC(=O)O)c2ccc(-c3ccccc3)cc2)c1 (centres undefined)
3 | 2.67 µM | 26 µM | 0.1 µM | 4.05 µM | 9.5 µM | 0.6 nM | 0.00045 µM | O=C(O)CC(NC(=O)CNC(=O)CCCCNc1ccccn1)c1ccc(-c2ccccc2)cc1 (centres undefined)
4 | 0.042 µM | 1.2 µM | 0.09 µM | 7.3 µM | 6.9 µM | 4 nM | 0.013 µM | O=C(O)CC(NC(=O)CNC(=O)CCCNc1ccccn1)c1cccc([N+](=O)[O-])c1 (centres undefined)

Continued, compound first:

Row | SMILES | IC50 [1] | IC50 [2] | IC50 [3] | IC50 [4] | IC50 [5] | IC50 [6] | IC50 [7]
5 | C[C@H]1C(=O)N[C@@H](CCCN=C(N)N)C(=O)NCC(=O)N[C@@H](CC(=O)O)C(=O)N[C@H](Cc2ccccc2)C(=O)N1C | 0.662 µM | 1.3 µM | 37 µM | 6 µM | 3.9 µM | 2400 nM | –
6 | N=C(N)NCCCCC(=O)NNC(=O)NC(CC(=O)O)c1ccccc1 (centres undefined) | 0.026 µM | 43 µM | 9.6 µM | – | > 50 µM | 460 nM | –
7 | Cc1ccnc(NCCCCC(=O)NNC(=O)NC(CC(=O)O)c2cc(Cl)cc(Cl)c2)c1 (centres undefined) | 2.5 µM | 5 µM | 0.3 µM | > 10 µM | 12 µM | 1.7 nM | 0.064 µM
8 | Cc1ccnc(NCCCCCCC(=O)NC(CC(=O)O)c2cccc([N+](=O)[O-])c2)c1 (centres undefined) | 1.6 µM | 21 µM | 2.1 µM | 0.58 µM | > 50 µM | 61 nM | 0.053 µM
9 | Cc1ccnc(NCCCCC(=O)NCC(=O)NC(CC(=O)O)c2cc(Cl)cc(Cl)c2)c1 (centres undefined) | 0.35 µM | 2 µM | 0.3 µM | > 10 µM | 16 µM | 0.4 nM | 0.053 µM
10 | Cc1ccnc(NCCCC(=O)NCC(=O)NC(CC(=O)O)c2cccc(OC(F)(F)F)c2)c1 (centres undefined) | 0.039 µM | 27 µM | 0.03 µM | > 10 µM | 24 µM | 0.15 nM | 0.014 µM
11 | Cc1ccnc(NCCCCC(=O)NNC(=O)CC(CC(=O)O)c2cc(Cl)cc(Cl)c2)c1 (centres undefined) | 5.7 µM | 18 µM | 1.6 µM | > 10 µM | 20 µM | 44 nM | 0.006 µM
